Compound activity deposited in PubChem by Broad Institute.
SIRT5 block – SIRT5 desuccinylase inhibitors, primary screen, biochemical, fluorescence imaging, single point, set 5; AID 652115, 2013; 1.1% of 330,000 active; inhibition, % at 15 µM; Purified SirT5, succinyl-peptide AMC, trypsin-coupled fluorescence; in the data active means inhibition above about 15%; inconclusive means no clear call, values can overlap the other calls
Target sequence (Q9NXA8 whole entry, looked up): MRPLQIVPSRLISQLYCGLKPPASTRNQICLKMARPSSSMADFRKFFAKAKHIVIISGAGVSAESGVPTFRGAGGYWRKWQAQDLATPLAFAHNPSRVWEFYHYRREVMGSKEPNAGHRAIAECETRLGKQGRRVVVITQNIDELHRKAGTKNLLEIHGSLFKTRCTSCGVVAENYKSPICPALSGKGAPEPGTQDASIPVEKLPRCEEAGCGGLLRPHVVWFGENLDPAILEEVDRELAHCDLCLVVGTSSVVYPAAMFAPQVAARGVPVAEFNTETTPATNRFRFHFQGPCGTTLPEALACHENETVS
E-selectin induc – E-selectin induction in HUVECs, primary screen, imaging, HUVEC, immunofluorescence imaging, single point | activation, % at 7.58 µM | normalized: neutral wells 0, TNF-alpha wells 100 | P16581 | AID 686992, 2013 | 0.37% of 260,000 active;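 active means mean E-selectin-positive cell signal at least 10% of the positive control, reached in at least 60% of replicates, without over 20% cell loss; inconclusive means no rule given, readout overlaps actives, possibly toxicity-flagged; inactive means the rest, including those meeting only one limit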
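System: HUVEC / Compound: single concentration / Signal: immunofluorescence imaging / Read-out: percent E-selectin-positive cells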
DENV2 CPE – inhibitors of DENV2 cytopathic effect, primary screen, cell-based, plate reader, single concentration; DENV2-infected cells, cytopathic effect rescue; CPE inhibition, % at 9.99 µM; 1.7% of 350,000 active; in the data active means CPE inhibition above about 20%, passing the limit was not always enough; inconclusive means no clear call, values can overlap the other calls; tested in BHK-21 cells;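 further: 0% = median of neutral control wells and 100% = median of positive control wells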
Active calls of the source: *. Only some compounds are listed: those with a hit (about 2.8% of all), similar ones and a draw of the others.

`CC1CCN(CCOCCOc2ccc(Br)cc2Cl)CC1` gave E-selectin induc 1.7.
Screening C[C@H](NC(=O)[C@@H]1[C@@H](CO)[C@@H]2Cn3c(cccc3=O)[C@@H]2N1Cc1cccnc1)c1ccccc1 returned SIRT5 block 11.3, E-selectin induc -0.1 and DENV2 CPE 40.5*.
For C[C@H]1CN([C@@H](C)CO)C(=O)Cc2cc(NS(=O)(=O)c3cccs3)ccc2O[C@@H]1CN(C)Cc1ccc(-c2ccccc2)cc1 the results were SIRT5 block 15.3*, E-selectin induc 0.2 and DENV2 CPE inconclusive.
For C/C=C/c1ccc2c(c1)O[C@H](CN(C)Cc1ccccc1)[C@@H](C)CN([C@@H](C)CO)S2(=O)=O the results were SIRT5 block 18.0*, E-selectin induc 1.5 and DENV2 CPE 14.2.
O=C(Nc1ccccc1)N1CC(=O)N2[C@@H](CO)[C@H](c3ccc(C#Cc4cccnc4)cc3)[C@@H]2C1 was read as SIRT5 block -0.9, E-selectin induc 0.5 and DENV2 CPE 0.4.
`CC(C)NC(=O)N(C)C[C@H]1Oc2ccc(NC(=O)C3CCCCC3)cc2CC(=O)N([C@H](C)CO)C[C@@H]1C` gave SIRT5 block 3.3, E-selectin induc -0.1 and DENV2 CPE 16.7.
For CCC(=O)N1[C@@H]2Cn3c(ccc(/C=C/c4ccccc4)c3=O)[C@H]1[C@@H](C(=O)N(C)C)[C@@H]2CO the results were SIRT5 block -134.6, E-selectin induc 0.0 and DENV2 CPE 0.8.
CCC(=O)N1[C@H](CO)[C@H](c2ccc(-c3ccc(F)cc3)cc2)C12CN(C(C)=O)C2 was read as SIRT5 block 2.7, E-selectin induc 0.2 and DENV2 CPE 17.6.
For CN1c2ccc(Br)cc2[C@H]2[C@H](CCN2S(=O)(=O)c2ccccc2F)[C@@H]1CO the results were SIRT5 block 5.3, E-selectin induc 0.1 and DENV2 CPE 40.5*.
For CC1Cc2ccccc2N1C(=O)CSc1nc(-c2ccccc2)cs1 (stereo unspecified) the results were SIRT5 block 0.6 and DENV2 CPE 8.7.
`CCCCN(C)CCNC(=O)c1ccc(Cn2c(=S)[nH]c3ccc(Br)cc3c2=O)cc1` gave SIRT5 block 49.3* and DENV2 CPE -2.5.
For Cn1c(=O)c2nc(-c3ccccc3)c(-c3ccccc3)nc2n(C)c1=O the results were SIRT5 block 0.8, E-selectin induc 10.7 and DENV2 CPE -1.6.
For NC(=S)N/N=C/c1ccc(-c2ccccc2)o1 the results were SIRT5 block 0.4 and DENV2 CPE -5.4.
Screening C[C@H]1CN([C@@H](C)CO)C(=O)CCCn2cc(nn2)CO[C@H]1CN(C)C(=O)Nc1ccc(-c2cccs2)cc1 returned SIRT5 block -0.9, E-selectin induc 0.8 and DENV2 CPE 13.7.
For CCCNC(=O)C[C@@H]1CC[C@H]2[C@H](COc3ccc(NC(=O)C4CCOCC4)cc3C(=O)N2C)O1 the results were SIRT5 block -0.5, E-selectin induc 0.0 and DENV2 CPE 0.2.
Screening Cc1ccc(S(=O)(=O)N(C)C[C@@H]2Oc3ccc(NC(=O)c4ccncc4)cc3C(=O)N([C@@H](C)CO)C[C@H]2C)cc1 returned SIRT5 block -2.4, E-selectin induc -0.5 and DENV2 CPE inconclusive.
Screening O=[N+]([O-])c1c(NCCCO)cc(N2CCCCCC2)c2nonc12 returned SIRT5 block 0.7, E-selectin induc -0.1 and DENV2 CPE 37.4*.
For C[C@H]1CCCCO[C@@H](CN(C)C(=O)Nc2ccc(C(F)(F)F)cc2)[C@@H](C)CN([C@@H](C)CO)C(=O)c2cc(NC(=O)c3ccncc3)ccc2O1 the results were SIRT5 block 13.3, E-selectin induc 0.0 and DENV2 CPE 12.5.
Cc1ccc(-c2ccc(CN3C(C)C(=O)N(Cc4cn(Cc5ccco5)nn4)CCS3(=O)=O)cc2)c(C)c1 (stereo unspecified) was read as SIRT5 block 27.3*, E-selectin induc -0.1 and DENV2 CPE 0.4.
CNC[C@@H]1Oc2c(NC(=O)NC(C)C)cccc2C(=O)N([C@@H](C)CO)C[C@@H]1C was read as SIRT5 block -2.3, E-selectin induc -4.3 and DENV2 CPE -3.6.
Screening O=C(NCCS(=O)(=O)N1CCN(c2ccccc2)CC1)C1CC1 returned SIRT5 block -8.7, E-selectin induc 4.1 and DENV2 CPE 104.2*.
`C[C@H]1CN([C@@H](C)CO)C(=O)c2cc(NC(=O)Nc3ccccc3)ccc2O[C@@H]1CN(C)C(=O)NC1CCCCC1` gave SIRT5 block -5.7, E-selectin induc -3.9 and DENV2 CPE 3.0.
CO[C@H]1CN(C)C(=O)c2cc(NS(C)(=O)=O)ccc2OC[C@H](C)N(C(=O)c2ccc3c(c2)OCO3)C[C@@H]1C was read as E-selectin induc -0.1 and DENV2 CPE 41.7*.
